Screens: PubChem BioAssay, Broad Institute
Shown are actives, neighbours in structure and some others; about 5.9% of the full set was active somewhere.
IDH1 mut inh: inhibitors of human IDH1 R132H; IDH1 R132H reductase, diaphorase/resazurin fluorescence, 60 min; inhibition, % at 10 µM; actives 0.18% (n = 70,000); AID 624101; in the data active means inhibition above about 34%; inconclusive means no clear call, values can overlap the other calls; inactive means below about 11%;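 further: 0% = DMSO and 100% = no enzyme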
Target sequence (O75874 whole entry R132H): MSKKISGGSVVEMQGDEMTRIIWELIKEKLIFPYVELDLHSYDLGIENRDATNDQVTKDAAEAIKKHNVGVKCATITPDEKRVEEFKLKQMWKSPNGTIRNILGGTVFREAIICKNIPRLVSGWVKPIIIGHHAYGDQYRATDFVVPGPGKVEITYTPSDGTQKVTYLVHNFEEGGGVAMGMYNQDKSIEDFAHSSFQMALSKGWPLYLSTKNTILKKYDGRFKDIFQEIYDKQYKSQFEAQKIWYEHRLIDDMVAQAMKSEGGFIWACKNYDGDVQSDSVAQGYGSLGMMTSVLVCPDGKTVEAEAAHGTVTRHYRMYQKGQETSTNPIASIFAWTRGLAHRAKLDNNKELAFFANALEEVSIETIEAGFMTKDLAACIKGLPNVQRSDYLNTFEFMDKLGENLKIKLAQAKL
Pf Dd2 growth: P. falciparum Dd2 growth inhibition | SYBR Green, 72 h; stronger effect = lower value | activity change, % at 10 µM | actives 2.3% (n = 94,000); in the data active means activity change below about -80%; inconclusive means no clear call, values can overlap the other calls
KDM4C inh: blocks human GASC-1 (KDM4C) demethylase activity; inhibition, % at 12.5 µM; actives 0.15% (n = 96,000); GST-KDM4C 2-372, H3K9me3 peptide, LANCE TR-FRET;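 active means mean replicate inhibition above about 25%, with at least 55% of replicates also reaching it, limit read from the data, passing the limit was not always enough; inconclusive means only one of those two conditions met; inactive means neither condition met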
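reagent = H3K9me3 peptide substrate, Fe(II), 2-oxoglutarate | system = GST-tagged GASC-1 (JMJD2C) catalytic fragment, aa 2-372 | amount = enzyme final amount 10 nM | read-out = Fall in 671/618 emission ratio as inhibition | medium = HEPES buffer, pH 7.5, plus ascorbate | schedule = 30 min reaction, 60 min detection, RT | measured by = LANCE TR-FRET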
T cruzi growth: blocks T. cruzi growth in NIH3T3 culture | T. cruzi beta-gal in NIH3T3, GalScreen luminescence, 90 h | inhibition, % at 8.34 µM | actives 5.9% (n = 77,000);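 active means mean inhibition above about 93%, with at least 55% of replicates each passing it, limit read from the data, passing the limit was not always enough; inconclusive means only one of those two conditions holds; inactive means neither condition holds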
* marks the source's active call; other numbers are inactive results; ? = inconclusive; nt = no result given; ! = a repeat was not active.

SMILES	IDH1 mut inh	Pf Dd2 growth	KDM4C inh	T cruzi growth
N#C[C@H]1[C@H](c2ccc(C#CCC3CCCC3)cc2)[C@H](CO)N1C(=O)c1ccccn1	nt	-24	5	104*
COc1cc(NC(=O)COc2cc(C)c(Cl)c(C)c2)c(C(=O)O)cc1OC	0	nt	nt	nt
Cc1noc(C)c1S(=O)(=O)N(C)C[C@H]1OCCCC[C@H](C)Oc2ccc(NC(=O)Nc3ccc(C(F)(F)F)cc3)cc2C(=O)N([C@@H](C)CO)C[C@@H]1C	3	-83*	-2	89*
O=C(c1cccc(F)c1)N1CCCCN2[C@H](CO)[C@@H](c3ccc(/C=C/c4ccccc4)cc3)[C@H]2C1	nt	-36	-2	92
CCn1c(SCc2nc3ccccc3c(=O)[nH]2)nnc1-c1ccccc1Br	-1	nt	nt	nt
C[C@@H]1CN([C@H](C)CO)C(=O)c2cc(NC(=O)NC3CCCCC3)ccc2O[C@@H](C)CCCCO[C@@H]1CN(C)C(=O)Nc1ccc(F)cc1	-2	-88*	-2	nt
Cc1ccc(S(=O)(=O)N(C)C[C@H]2OCc3ccccc3-c3c(n(C)c4ccccc34)C(=O)N([C@@H](C)CO)C[C@@H]2C)cc1	nt	-92*	-4	55
COCC#Cc1ccc([C@@H]2[C@@H](CO)N3CCCCN(Cc4ccncc4)C[C@H]23)cc1	nt	8	4	57
C[C@H](CO)N1C[C@H](C)[C@H](CN(C)Cc2ccc(C(=O)Nc3ccccc3N)cc2)Oc2c(NS(=O)(=O)c3ccc(F)cc3)cccc2C1=O	0	-85*	3	nt
Cc1ccc([N+](=O)[O-])cc1NC(=O)C1(c2ccccc2)CCN(S(=O)(=O)c2ccccc2)CC1	0	nt	nt	nt
CC(C)CC#Cc1ccc2c(c1)O[C@H](CN(C)C(=O)Cc1cccnc1)[C@H](C)CN([C@H](C)CO)S2(=O)=O	52*	12	2	nt
Cc1ccc(S(=O)(=O)Nc2ccc3c(c2)C(=O)N([C@H](C)CO)C[C@H](C)[C@H](CN(C)C(=O)Nc2cccc4ccccc24)OCCCC[C@H](C)O3)cc1	nt	-67	0	92
FC(F)(F)c1cccc(CN2[C@@H]3CNC[C@H]2[C@@H]3c2ccc(-c3cccnc3)cc2)c1	nt	-84*	0	nt
CCOc1c(O)ccc(C(c2c[nH]c3ccccc23)c2c[nH]c3ccccc23)c1[N+](=O)[O-]	-1	nt	nt	nt
Cc1c(Cl)cccc1N(CC(=O)Nc1cc(Cl)cc(Cl)c1)S(C)(=O)=O	0	nt	nt	nt
C[C@H](CO)N1C[C@H](C)[C@H](CN(C)Cc2cncnc2)Oc2cc(C3=CCCCC3)ccc2S1(=O)=O	0	-3	1	50
O=C(N/N=C/c1ccc(F)c(Oc2ccccc2)c1)c1ccccn1	0	nt	nt	nt
N#Cc1cccc(-c2ccc([C@@H]3[C@@H]4CN(S(=O)(=O)c5ccc(-c6ccccc6)cc5)C[C@H]3N4)cc2)c1	nt	-72	-59	nt
O=C(NCC1CCCO1)C1CC(c2ccccc2O)=NO1 (stereo not given)	0	nt	nt	nt
C[C@H]1CCCCO[C@H](CN(C)Cc2ccc(Cl)c(Cl)c2)[C@@H](C)CN([C@@H](C)CO)C(=O)c2cc(NC(=O)Nc3ccccc3)ccc2O1	nt	-61	-2	69
C[C@@H]1CCCCO[C@H](CN(C)C(=O)Nc2ccc3c(c2)OCO3)[C@H](C)CN([C@H](C)CO)C(=O)c2cc(NC(=O)C3CCCCC3)ccc2O1	nt	-86*	-2	47
COc1ccccc1S(=O)(=O)N(C)C[C@@H]1Oc2cc(C#CCC(C)C)ccc2S(=O)(=O)N([C@H](C)CO)C[C@@H]1C	-2	-85*!	-1	46
C[C@@H]1CCCCO[C@H](CN(C)C(=O)Nc2ccc3c(c2)OCO3)[C@H](C)CN([C@H](C)CO)C(=O)c2cc(NC(=O)Nc3ccc(C(F)(F)F)cc3)ccc2O1	1	-89*	0	93
C[C@H](CO)N1C[C@H](C)[C@H](CN(C)Cc2ccc(F)cc2)Oc2cc(C#CCN(C)C)ccc2S1(=O)=O	21	-72	42*	28
O=C(Cn1c2ccccc2n2nc(-c3cccs3)nc12)c1ccc(Cl)cc1	0	nt	nt	nt
C[C@H]1CN([C@@H](C)CO)C(=O)c2c(c3ccccc3n2C)-c2ccccc2CO[C@H]1CN(C)C(=O)Nc1cccc(Cl)c1Cl	nt	-91*	-3	nt
O=C(C[C@@H]1CC[C@H]2[C@@H](COC[C@@H](O)CN2Cc2cccc(-c3ccncc3)c2)O1)N1CCCCC1	nt	-11	0	63
Cc1cccc(-c2ccc([C@@H]3[C@@H]4CN(C(=O)CN(C)C)C[C@H]3N4)cc2)c1	nt	-85*	-3	nt
OCCN1CCN(CC(O)COc2ccc3c(c2)CCC3)CC1 (stereo not given)	0	nt	nt	nt
COc1ccc(NC(=O)Nc2ccc3c(c2)C(=O)N([C@H](C)CO)C[C@H](C)[C@H](CN(C)Cc2ccc(C(=O)Nc4ccccc4N)cc2)OCCCC[C@@H](C)O3)cc1	0	-87*	2	nt
